# Results published in ChEMBL document CHEMBL1926509, “Discovery of pyrazolo[1,5-a]pyridines as p110α-selective PI3 kinase inhibitors” (Bioorg Med Chem, 2012).
# Key:
# Mus musculus = assay: Toxicity in human HCT116 cells xenografted Rag1 knockout mouse assessed as mortality at 20 mg/kg, ip qd for 14 days; type: organism-based, HCT-116; design: dose 20 mg/kg, route intraperitoneal; conditions: in vivo, 336 h
# In short: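 Age-matched specific pathogen-free female Rag1-/- mice bearing subcutaneous HCT-116 tumours (5 × 10⁶ cells inoculated in PBS), n = 7 per group. Drug given ip at 20 mg/kg once daily for 14 days in 7.5% DMSO/42.5% PEG-400/20% 2-hydroxypropyl-β-cyclodextrin/30% water; controls received vehicle alone. Bodyweight recorded daily; mice culled when weight loss exceeded 20% of starting weight.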
# [1] = target: Phosphatidylinositol 4,5-bisphosphate 3-kinase catalytic subunit alpha isoform (Homo sapiens, UniProt P42336); assay: Inhibition of recombinant PI3K p110alpha using L-alpha-phosphatidylinositol as substrate and [gamma33P]ATP after 60 mins by thin layer chromatographic technique
# Phosphatidylinositol 4,5-bisphosphate 3-kinase catalytic subunit alpha isoform (Homo sapiens, UniProt P42336), sequence (P42336 whole entry, canonical isoform): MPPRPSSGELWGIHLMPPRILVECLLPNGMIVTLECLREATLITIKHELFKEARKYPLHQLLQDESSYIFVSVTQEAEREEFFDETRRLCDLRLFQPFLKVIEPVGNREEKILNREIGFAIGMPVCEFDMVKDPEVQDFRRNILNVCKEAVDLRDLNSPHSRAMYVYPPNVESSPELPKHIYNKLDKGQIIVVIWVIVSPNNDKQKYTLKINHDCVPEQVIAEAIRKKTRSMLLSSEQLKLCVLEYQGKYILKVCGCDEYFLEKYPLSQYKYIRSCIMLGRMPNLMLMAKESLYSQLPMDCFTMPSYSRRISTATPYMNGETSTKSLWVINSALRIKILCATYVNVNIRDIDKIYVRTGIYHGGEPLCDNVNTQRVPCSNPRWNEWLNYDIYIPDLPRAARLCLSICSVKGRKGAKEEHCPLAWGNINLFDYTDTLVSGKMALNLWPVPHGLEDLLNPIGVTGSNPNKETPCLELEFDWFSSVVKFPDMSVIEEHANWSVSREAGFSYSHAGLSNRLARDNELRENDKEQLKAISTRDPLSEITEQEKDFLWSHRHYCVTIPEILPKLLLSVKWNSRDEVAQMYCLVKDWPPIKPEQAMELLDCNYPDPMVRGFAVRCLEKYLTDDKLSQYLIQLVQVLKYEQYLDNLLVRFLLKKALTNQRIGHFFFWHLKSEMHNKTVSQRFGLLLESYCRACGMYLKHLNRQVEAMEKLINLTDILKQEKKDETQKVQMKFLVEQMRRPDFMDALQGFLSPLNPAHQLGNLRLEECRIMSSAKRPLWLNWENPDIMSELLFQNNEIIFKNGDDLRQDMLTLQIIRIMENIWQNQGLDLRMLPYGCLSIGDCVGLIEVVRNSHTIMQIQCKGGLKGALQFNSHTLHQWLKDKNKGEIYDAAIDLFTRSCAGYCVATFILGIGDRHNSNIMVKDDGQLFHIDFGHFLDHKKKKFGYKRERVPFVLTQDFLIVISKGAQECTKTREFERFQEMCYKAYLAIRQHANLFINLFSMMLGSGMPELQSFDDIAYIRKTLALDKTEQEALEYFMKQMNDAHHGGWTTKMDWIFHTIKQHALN
# In short: (§1)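 In-house recombinant class Ia PI3K isoform (0.1 µg) with L-α-phosphatidylinositol substrate in lipid kinase buffer (Tris–HCl pH 7.4, NaCl, EDTA), 1% DMSO final. Started with ATP mix (5 mM MgCl₂, 100 µM ATP plus [γ-³³P]ATP), 1 h at room temperature, stopped with 1 M HCl. Lipids extracted in two steps, separated by TLC, read by phosphorimager. Nine inhibitor concentrations; IC50 averaged over two experiments.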
# [2] = target: Phosphatidylinositol 4,5-bisphosphate 3-kinase catalytic subunit beta isoform (Homo sapiens, UniProt P42338); assay: Inhibition of recombinant PI3K p110beta using L-alpha-phosphatidylinositol as substrate and [gamma33P]ATP after 60 mins by thin layer chromatographic technique; in short: as §1
# Phosphatidylinositol 4,5-bisphosphate 3-kinase catalytic subunit beta isoform, sequence (P42338 whole entry, canonical isoform): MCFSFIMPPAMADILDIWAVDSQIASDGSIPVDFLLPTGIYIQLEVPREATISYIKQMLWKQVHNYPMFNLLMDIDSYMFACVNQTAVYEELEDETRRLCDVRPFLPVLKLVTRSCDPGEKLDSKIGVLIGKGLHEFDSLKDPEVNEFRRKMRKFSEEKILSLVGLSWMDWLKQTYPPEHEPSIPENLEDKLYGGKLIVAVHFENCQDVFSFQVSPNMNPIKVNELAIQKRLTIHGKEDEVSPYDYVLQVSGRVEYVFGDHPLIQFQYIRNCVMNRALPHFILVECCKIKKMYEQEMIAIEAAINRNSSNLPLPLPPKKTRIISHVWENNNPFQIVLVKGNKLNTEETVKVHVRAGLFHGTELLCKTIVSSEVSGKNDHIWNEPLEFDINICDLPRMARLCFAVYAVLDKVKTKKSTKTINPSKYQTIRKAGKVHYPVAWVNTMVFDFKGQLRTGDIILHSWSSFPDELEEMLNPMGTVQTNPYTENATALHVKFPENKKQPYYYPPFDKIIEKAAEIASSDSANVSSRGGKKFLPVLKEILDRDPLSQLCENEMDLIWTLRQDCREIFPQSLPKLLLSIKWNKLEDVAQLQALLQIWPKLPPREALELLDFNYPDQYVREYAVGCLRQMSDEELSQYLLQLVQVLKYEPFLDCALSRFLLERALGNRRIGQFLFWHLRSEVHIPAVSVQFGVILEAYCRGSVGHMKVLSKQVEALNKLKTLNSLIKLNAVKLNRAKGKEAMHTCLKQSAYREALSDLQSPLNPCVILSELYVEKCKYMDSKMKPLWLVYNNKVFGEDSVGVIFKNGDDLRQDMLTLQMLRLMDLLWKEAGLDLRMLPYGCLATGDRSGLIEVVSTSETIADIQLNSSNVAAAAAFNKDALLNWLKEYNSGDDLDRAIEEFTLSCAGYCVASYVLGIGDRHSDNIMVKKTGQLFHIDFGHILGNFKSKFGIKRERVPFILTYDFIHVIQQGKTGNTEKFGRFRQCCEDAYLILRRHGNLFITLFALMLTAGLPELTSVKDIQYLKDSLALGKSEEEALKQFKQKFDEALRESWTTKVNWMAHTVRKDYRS
# [3] = target: T1, Phosphatidylinositol 4,5-bisphosphate 3-kinase catalytic subunit delta isoform (Homo sapiens, UniProt O00329); assay: Inhibition of recombinant PI3K p110delta using L-alpha-phosphatidylinositol as substrate and [gamma33P]ATP after 60 mins by thin layer chromatographic technique; in short: as §1
# T1 sequence (O00329 whole entry): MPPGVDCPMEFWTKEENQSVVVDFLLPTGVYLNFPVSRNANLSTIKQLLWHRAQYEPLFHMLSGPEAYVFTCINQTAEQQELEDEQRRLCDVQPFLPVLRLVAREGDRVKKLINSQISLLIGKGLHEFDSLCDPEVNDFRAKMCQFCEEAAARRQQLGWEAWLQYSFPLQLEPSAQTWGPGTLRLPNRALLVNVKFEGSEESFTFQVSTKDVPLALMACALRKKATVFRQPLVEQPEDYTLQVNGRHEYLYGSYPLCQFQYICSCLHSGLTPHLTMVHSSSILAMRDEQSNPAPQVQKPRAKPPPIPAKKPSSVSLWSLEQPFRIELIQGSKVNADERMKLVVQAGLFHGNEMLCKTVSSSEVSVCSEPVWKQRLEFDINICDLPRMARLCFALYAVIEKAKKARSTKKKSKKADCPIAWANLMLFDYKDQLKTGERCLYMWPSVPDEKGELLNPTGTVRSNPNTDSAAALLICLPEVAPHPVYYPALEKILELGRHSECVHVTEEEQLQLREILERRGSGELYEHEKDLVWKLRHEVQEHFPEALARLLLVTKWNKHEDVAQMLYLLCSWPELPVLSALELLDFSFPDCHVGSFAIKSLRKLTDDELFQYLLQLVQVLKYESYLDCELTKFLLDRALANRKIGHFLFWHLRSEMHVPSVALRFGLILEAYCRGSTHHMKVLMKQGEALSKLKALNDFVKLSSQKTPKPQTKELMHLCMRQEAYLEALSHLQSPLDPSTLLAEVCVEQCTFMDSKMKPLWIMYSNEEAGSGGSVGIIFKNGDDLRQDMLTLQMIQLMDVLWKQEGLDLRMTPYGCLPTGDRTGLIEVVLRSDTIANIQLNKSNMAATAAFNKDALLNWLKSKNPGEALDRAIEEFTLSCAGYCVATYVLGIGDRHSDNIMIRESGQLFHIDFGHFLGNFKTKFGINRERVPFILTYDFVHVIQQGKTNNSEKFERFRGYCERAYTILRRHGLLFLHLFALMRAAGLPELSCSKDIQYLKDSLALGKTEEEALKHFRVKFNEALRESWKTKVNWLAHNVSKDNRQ
# [4] = Cytotoxicity against human NZB5 cells expressing wild type p110alpha assessed as inhibition of [3H]thymidine incorporation after 5 days; type: functional, cell-based
# In short: (§2)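 Early-passage lab-derived lines in α-MEM with insulin, transferrin, selenite and 5% FBS. Seeded at 1000 cells/well; drug added in 10-fold steps up to 20 µM. Incubated five days under 5% O₂/5% CO₂/90% N₂, with ³H-thymidine (0.04 µCi/well) over the last 6 h. Duplicates per dose; least-squares exponential fit; IC50 is the concentration giving 50% less incorporation.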
# [5] = Cytotoxicity against human NZOV9 cells expressing p110alpha Y1021C mutant assessed as inhibition of [3H]thymidine incorporation after 5 days; type: functional, cell-based; in short: as §2
# [6] = target: T2, Phosphatidylinositol 4,5-bisphosphate 3-kinase catalytic subunit alpha isoform (Homo sapiens, UniProt P42336, H1047R); assay: Inhibition of recombinant PI3K p110alpha H1047R mutant using L-alpha-phosphatidylinositol as substrate and [gamma33P]ATP after 60 mins by thin layer chromatographic technique
# T2 sequence (P42336 whole entry H1047R, canonical isoform): as the sequence (P42336 whole entry, canonical isoform) above, with H1047R counted along it
# [7] = Inhibition of DNA-PK
# [8] = target: Phosphatidylinositol 4,5-bisphosphate 3-kinase catalytic subunit gamma isoform (Homo sapiens, UniProt P48736); assay: Inhibition of PI3K p110gamma
# In short: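 Recombinant PI3K isoform made in-house, mixed with phosphatidylinositol substrate and inhibitor in 1% DMSO. Lipid kinase buffer (2× stock: 40 mM Tris-HCl pH 7.4, 200 mM NaCl, 1 mM EDTA). Started with ATP/MgCl₂ (5 mM)/[γ-³³P]ATP mix, 1 h at room temperature, stopped with 1 M HCl. Lipids extracted, separated by TLC and read by phosphorimager. Nine concentrations, run twice, IC50s averaged.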
# [9] = target: Dual specificity mitogen-activated protein kinase kinase 1 (Homo sapiens) (UniProt Q02750); assay: Inhibition of MKK1 assessed as residual activity at 1 uM
# Dual specificity mitogen-activated protein kinase kinase 1 (Homo sapiens), sequence (Q02750 whole entry): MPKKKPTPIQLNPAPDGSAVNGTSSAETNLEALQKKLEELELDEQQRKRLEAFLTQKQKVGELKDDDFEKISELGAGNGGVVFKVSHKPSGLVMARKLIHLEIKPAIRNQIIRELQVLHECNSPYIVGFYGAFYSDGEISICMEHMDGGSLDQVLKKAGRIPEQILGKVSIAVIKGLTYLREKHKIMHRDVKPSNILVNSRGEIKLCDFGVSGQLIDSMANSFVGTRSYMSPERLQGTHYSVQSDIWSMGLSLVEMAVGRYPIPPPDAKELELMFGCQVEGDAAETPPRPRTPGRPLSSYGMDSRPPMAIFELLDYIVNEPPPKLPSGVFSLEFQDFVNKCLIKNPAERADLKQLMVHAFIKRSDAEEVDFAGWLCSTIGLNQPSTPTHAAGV
# [10] = target: Mitogen-activated protein kinase 14 (Homo sapiens) (UniProt Q16539); assay: Inhibition of p38alpha assessed as residual activity at 1 uM
# Mitogen-activated protein kinase 14 (Homo sapiens), sequence (Q16539 whole entry): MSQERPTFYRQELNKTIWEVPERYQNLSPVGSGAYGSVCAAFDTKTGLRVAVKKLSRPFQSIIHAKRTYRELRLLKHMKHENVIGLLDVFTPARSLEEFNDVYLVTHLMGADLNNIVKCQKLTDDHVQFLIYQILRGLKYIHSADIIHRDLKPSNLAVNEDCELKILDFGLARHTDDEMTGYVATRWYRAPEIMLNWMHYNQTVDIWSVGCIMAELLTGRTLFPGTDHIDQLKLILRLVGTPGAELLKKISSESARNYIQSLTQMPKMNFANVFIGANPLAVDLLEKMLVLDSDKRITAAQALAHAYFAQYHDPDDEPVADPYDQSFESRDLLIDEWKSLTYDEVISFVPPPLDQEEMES
# [11] = target: High affinity nerve growth factor receptor (Homo sapiens) (UniProt P04629); assay: Inhibition of TrkA assessed as residual activity at 1 uM
# High affinity nerve growth factor receptor (Homo sapiens), sequence (P04629 33-796 limits assumed): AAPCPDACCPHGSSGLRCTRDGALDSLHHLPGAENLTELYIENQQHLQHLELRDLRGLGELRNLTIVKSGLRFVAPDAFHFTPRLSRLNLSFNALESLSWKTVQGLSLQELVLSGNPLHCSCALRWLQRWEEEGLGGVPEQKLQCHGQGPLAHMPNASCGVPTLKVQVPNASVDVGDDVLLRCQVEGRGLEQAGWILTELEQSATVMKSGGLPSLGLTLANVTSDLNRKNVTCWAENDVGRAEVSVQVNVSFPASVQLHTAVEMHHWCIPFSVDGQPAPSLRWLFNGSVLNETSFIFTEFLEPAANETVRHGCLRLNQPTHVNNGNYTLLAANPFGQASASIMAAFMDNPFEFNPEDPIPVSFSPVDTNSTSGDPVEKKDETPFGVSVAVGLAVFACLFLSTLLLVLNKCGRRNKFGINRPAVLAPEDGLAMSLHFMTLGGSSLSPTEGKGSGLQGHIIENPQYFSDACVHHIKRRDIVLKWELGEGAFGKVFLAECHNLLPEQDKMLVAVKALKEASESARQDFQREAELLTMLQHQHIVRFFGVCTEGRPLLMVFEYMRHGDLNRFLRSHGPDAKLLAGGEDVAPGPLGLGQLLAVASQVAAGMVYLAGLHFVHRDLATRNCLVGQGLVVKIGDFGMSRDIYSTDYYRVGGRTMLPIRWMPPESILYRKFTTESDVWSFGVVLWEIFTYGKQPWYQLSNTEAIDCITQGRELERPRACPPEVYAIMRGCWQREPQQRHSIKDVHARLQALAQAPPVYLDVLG
# [12] = target: High affinity nerve growth factor receptor (Homo sapiens) (UniProt P04629); assay: Inhibition of TrkA assessed as residual activity at 10 uM
# [13] = target: Insulin receptor (Homo sapiens) (UniProt P06213); assay: Inhibition of IR assessed as residual activity at 10 uM
# [14] = target: Misshapen-like kinase 1 (Homo sapiens) (UniProt Q8N4C8); assay: Inhibition of MINK1 assessed as residual activity at 1 uM
# [15] = target: T2, Phosphatidylinositol 4,5-bisphosphate 3-kinase catalytic subunit alpha isoform; assay: Inhibition of PI3K […] H1047R mutant-mediated PKB phosphorylation at Thr308 in human HCT116 cells after 15 mins by immunoblot analysis; type: cell-based, HCT-116
# In short: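 HCT-116 cells in MEM alpha with 10% FBS and penicillin/streptomycin were seeded, grown 1 day, then serum-starved overnight. They were exposed to a range of inhibitor concentrations in DMSO (0.1% final) for 15 min, then stimulated with 500 nM insulin for 5 min. Phospho-PKB (Ser473 or Thr308) was detected by immunoblotting.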
smiles,measurement,setting,value
Cc1ccc([N+](=O)[O-])cc1S(=O)(=O)N(C)/N=C/c1cnn2ccc(C#N)cc12,Activity,Mus musculus,Non-toxic
same,IC50,[1],0.9 nM
same,IC50,[2],46 nM
same,IC50,[3],49 nM
same,IC50,[4],60 nM
same,IC50,[5],1400 nM
same,IC50,[6],0.5 nM
same,IC50,[7],1.1 nM
same,IC50,[8],14 nM
same,Activity,[9],10%
same,Activity,[10],18%
same,Activity,[11],19%
same,Activity,[12],13%
same,Activity,[13],42%
same,Activity,[14],5%
same,IC50,[15],26 nM
